Measured values published in ChEMBL document CHEMBL1158614, “Synthesis and biological evaluation of azobicyclo[3.3.0] octane derivatives as dipeptidyl peptidase 4 inhibitors for the treatment of type 2 diabetes” (Bioorg Med Chem Lett, 2010).
Blank lines part the entries; values can stand above or below the compound they belong to.

Experiments:
Dipeptidyl peptidase 4 = Dipeptidyl peptidase 4 (Homo sapiens, UniProt P27487)
[1] = Half life in Sprague-Dawley rat at 3 mg/kg, po; assay type: ADME, organism-based; parameters: dose 3 mg/kg, route oral; settings: in vivo
Summary of the method: (§1)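 Single oral dose of 3.0 mg/kg given to Sprague-Dawley rats, n = 6. Plasma concentration–time profiles gave apparent total plasma clearance (CL_z/F), half-life, AUC0–t and peak plasma concentration (Cmax).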

Cynomolgus monkey [2] = experiment: animal or person; settings: Macaca fascicularis, po, 5 h, read-out: Inhibition
[3] = (§2) AUC (0 to t) in Sprague-Dawley rat at 3 mg/kg, po; assay type: ADME, organism-based, Plasma; parameters: dose 3 mg/kg, route oral; settings: Sprague-Dawley, plasma
Summary of the method: as §1

[4] = Cmax in Sprague-Dawley rat at 3 mg/kg, po; assay type: ADME, organism-based; parameters: dose 3 mg/kg, route oral; settings: in vivo
Summary of the method: as §1

Mus musculus [5] = experiment: Antidiabetic activity in ICR mouse assessed as reduction in glucose AUC (0 to 120) at 3 mg/kg, po pretreated 30 mins before glucose challenge measured after 120 mins by oral glucose tolerance test relative to control; assay type: functional, organism-based; parameters: dose 3 mg/kg
Summary of the method: (§3)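 Lean ICR mice were dosed orally at 1, 3 or 10 mg/kg 0.5 h before an oral glucose challenge. Blood glucose was followed over 0–120 min, and glucose AUC0–120 min was expressed as percent change versus vehicle control. Data are mean ± SEM, n = 5 per group; P versus control.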

Mus musculus [6] = experiment: Antidiabetic activity in ICR mouse assessed as reduction in glucose AUC (0 to 120) at 1 mg/kg, po pretreated 30 mins before glucose challenge measured after 120 mins by oral glucose tolerance test relative to control; assay type: functional, organism-based; parameters: dose 1 mg/kg
Summary of the method: as §3

[7] = (§4) Apparent total oral clearance in Sprague-Dawley rat at 3 mg/kg, po; assay type: ADME, organism-based; parameters: dose 3 mg/kg, route oral; settings: Sprague-Dawley, in vivo
Summary of the method: as §1

Mus musculus [8] = experiment: Antidiabetic activity in ICR mouse assessed as reduction in glucose AUC (0 to 120) at 10 mg/kg, po pretreated 30 mins before glucose challenge measured after 120 mins by oral glucose tolerance test relative to control; assay type: functional, organism-based; parameters: dose 10 mg/kg
Summary of the method: as §3

Cynomolgus monkey [9] = experiment: animal or person; settings: Macaca fascicularis, po, 9 h, read-out: Inhibition
Cynomolgus monkey [10] = experiment: animal or person; settings: Macaca fascicularis, po, 12 h, read-out: Inhibition
Rattus norvegicus [11] = experiment: as §2; assay type: ADME, organism-based, Plasma; parameters: dose 3 mg/kg, route oral; settings: in vivo
Summary of the method: as §1

Rattus norvegicus [12] = experiment: as §4; assay type: ADME, organism-based; parameters: dose 3 mg/kg, route oral; settings: in vivo
Summary of the method: as §1

Dipeptidyl peptidase 4, sequence (P27487 whole entry): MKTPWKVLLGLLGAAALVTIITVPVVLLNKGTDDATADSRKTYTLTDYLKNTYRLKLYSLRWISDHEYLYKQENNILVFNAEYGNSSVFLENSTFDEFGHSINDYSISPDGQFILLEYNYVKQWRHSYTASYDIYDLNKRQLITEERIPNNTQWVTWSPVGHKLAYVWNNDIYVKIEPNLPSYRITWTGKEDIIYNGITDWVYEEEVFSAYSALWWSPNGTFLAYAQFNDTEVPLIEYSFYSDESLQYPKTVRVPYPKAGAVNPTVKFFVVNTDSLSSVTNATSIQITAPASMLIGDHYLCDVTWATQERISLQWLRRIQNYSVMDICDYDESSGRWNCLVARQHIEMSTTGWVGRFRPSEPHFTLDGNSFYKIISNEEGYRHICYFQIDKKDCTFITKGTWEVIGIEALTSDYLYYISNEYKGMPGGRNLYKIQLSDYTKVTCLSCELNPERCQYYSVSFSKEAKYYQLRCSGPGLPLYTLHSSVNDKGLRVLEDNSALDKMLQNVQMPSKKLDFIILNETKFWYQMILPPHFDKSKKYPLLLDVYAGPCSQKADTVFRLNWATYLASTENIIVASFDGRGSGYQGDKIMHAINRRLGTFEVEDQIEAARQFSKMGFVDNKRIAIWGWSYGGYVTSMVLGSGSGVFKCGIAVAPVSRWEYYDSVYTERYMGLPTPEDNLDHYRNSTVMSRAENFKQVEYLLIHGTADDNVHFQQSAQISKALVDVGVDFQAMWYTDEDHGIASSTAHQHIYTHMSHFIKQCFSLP

IC50 (Dipeptidyl peptidase 4): 39 nM
SMILES: N#C[C@@H]1CCCN1C(=O)CN[C@@H]1C[C@@H]2CN(C(=O)N3CCCC3)C[C@@H]2C1

IC50 (Dipeptidyl peptidase 4): 50 nM
SMILES: N#C[C@@H]1CCCN1C(=O)CN[C@@H]1C[C@@H]2CN(C(=O)N3CCOCC3)C[C@@H]2C1

IC50 (Dipeptidyl peptidase 4): 69 nM
SMILES: N#C[C@@H]1CCCN1C(=O)CN[C@@H]1C[C@@H]2CN(C(=O)N3CCCCC3)C[C@@H]2C1

Continued, compound first:

SMILES: COC(=O)N1C[C@H]2C[C@@H](NCC(=O)N3CCC[C@H]3C#N)C[C@H]2C1
IC50 (Dipeptidyl peptidase 4): 24 nM

SMILES: CN(C)C(=O)N1C[C@H]2C[C@@H](NCC(=O)N3CCC[C@H]3C#N)C[C@H]2C1
half-life [1]: 56.4 min
inhibition in vivo at 20 mg/kg (Cynomolgus monkey [2]): > 75%
AUC(0-t) [3]: 68.7 ng·h/mL
Cmax [4]: 39.4 ng/mL
AUC (Mus musculus [5]): 42%
AUC (Mus musculus [6]): 39.7%
CL/F [7]: 190 mL/min/kg
AUC (Mus musculus [8]): 45%

SMILES: N#C[C@@H]1CCCN1C(=O)CNC12CC3CC(CC(O)(C3)C1)C2
AUC (Mus musculus [5]): 41.7%
AUC (Mus musculus [6]): 35.8%
AUC (Mus musculus [8]): 51.4%

SMILES: CC(C)NC(=O)N1C[C@H]2C[C@@H](NCC(=O)N3CCC[C@H]3C#N)C[C@H]2C1
IC50 (Dipeptidyl peptidase 4): 120 nM

SMILES: CN(C)C(=O)N1C[C@@H]2C[C@@](C)(NCC(=O)N3CCC[C@H]3C#N)C[C@@H]2C1
half-life [1]: 54 min
AUC(0-t) [3]: 120 ng·h/mL
Cmax [4]: 146 ng/mL
CL/F [7]: 564 mL/min/kg
inhibition in vivo at 20 mg/kg (Cynomolgus monkey [9]): > 75%
inhibition in vivo at 20 mg/kg (Cynomolgus monkey [10]): 51%

SMILES: N#C[C@@H]1CCCN1C(=O)CN[C@@H]1C[C@@H]2CN(C(=O)CO)C[C@@H]2C1
IC50 (Dipeptidyl peptidase 4): 14 nM

SMILES: CN(C)C(=O)N1C[C@@H]2C[C@](C)(NCC(=O)N3CCC[C@H]3C#N)C[C@@H]2C1
half-life [1]: 195 min
inhibition in vivo at 20 mg/kg (Cynomolgus monkey [2]): > 75%
AUC (Rattus norvegicus [11]): 266.3 ng·h/mL
Cmax [4]: 165 ng/mL
CL (Rattus norvegicus [12]): 847.8 mL/min/kg
inhibition in vivo at 20 mg/kg (Cynomolgus monkey [10]): 38%
